Test results as given in ChEMBL document CHEMBL3877264, “Quinolidene-rhodanine conjugates: Facile synthesis and biological evaluation” (Eur J Med Chem, 2017).
In brackets after ≈: the same amount, converted by molar mass.

Assays:
[1] = tested on: Mycobacterium tuberculosis; assay: Growth inhibition of Mycobacterium bovis BCG ATCC 35743 at active stage at 1.56 ug/ml measured after 8 days by nitrate reductase dye based two fold dilution method relative to control; type: functional; settings: BCG str. ATCC 35743, 192 h, read-out: GI
Summary of the method: (§1)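 M. bovis BCG was grown in Dubos medium and assayed in Mycobacterium pheli minimal medium (pH 6.6), with compounds from DMSO stocks. Incubation lasted 8 days for active and 12 days for dormant cultures. Viability was read by nitrate reductase at 540 nm against cell-free blanks, with vehicle set as 100% growth. Primary screen was at 30, 10 and 3 µg/ml, in triplicate, mean ± SD. MIC was taken from dose-response curves.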

Escherichia coli [2] = assay: Growth inhibition of Escherichia coli NCIM 2688 at 3 ug/ml measured after 8 hrs relative to control; type: functional; settings: NCIM 2688, 8 h, read-out: GI
Summary of the method: (§2)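 Bacteria grown in LB at 37 °C and 180 rpm to OD 1. Compounds added to wells, then 0.1% inoculum of 1 OD culture (620 nm). Growth read as OD at 620 nm after 8 h for gram-negative and after 12 h for gram-positive strains.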

[3] = tested on: Mycobacterium tuberculosis; assay: Growth inhibition of Mycobacterium tuberculosis H37Ra ATCC 25177 at dormant stage at 3.13 ug/ml measured after 12 days by XTT dye based two fold dilution method relative to control; type: functional; settings: H37Ra ATCC 25177, 288 h, read-out: GI
Summary of the method: (§3)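 MTB H37Ra was grown in Dubos medium, then exposed in Mycobacterium pheli minimal medium (pH 6.6) to compounds dissolved in DMSO. The assay ended on day 8 (active) or day 12 (dormant). Viable cells were measured by XTT reduction menadione assay at 470 nm, blank-corrected, relative to vehicle control. Triplicates were expressed as mean ± SD. MIC came from dose-response curves.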

[4] = tested on: Mycobacterium tuberculosis; assay: Growth inhibition of Mycobacterium tuberculosis H37Ra ATCC 25177 at active stage at 3.13 ug/ml measured after 8 days by XTT dye based two fold dilution method relative to control; type: functional; settings: H37Ra ATCC 25177, 192 h, read-out: GI; summary of the method: as §3
Pseudomonas fluorescens = assay: Growth inhibition of Pseudomonas fluorescens NCIM 2036 at 3 ug/ml measured after 8 hrs relative to control; type: functional; settings: NCIM 2036, 8 h, read-out: GI; summary of the method: as §2
[5] = tested on: Mycobacterium tuberculosis; assay: Growth inhibition of Mycobacterium tuberculosis H37Ra ATCC 25177 at active stage at 0.78 ug/ml measured after 8 days by XTT dye based two fold dilution method relative to control; type: functional; settings: H37Ra ATCC 25177, 192 h, read-out: GI; summary of the method: as §3
Bacillus subtilis [6] = assay: Growth inhibition of Bacillus subtilis NCIM 2079 at 30 ug/ml measured after 12 hrs relative to control; type: functional; settings: NCIM 2079, 12 h, read-out: GI; summary of the method: as §2
[7] = tested on: Mycobacterium tuberculosis; assay: Growth inhibition of Mycobacterium tuberculosis H37Ra ATCC 25177 at dormant stage measured after 12 days by XTT dye based two fold dilution method; type: functional; settings: H37Ra ATCC 25177, 288 h; summary of the method: as §3
[8] = tested on: Mycobacterium tuberculosis; assay: Growth inhibition of Mycobacterium tuberculosis H37Ra ATCC 25177 at active stage at 12.5 ug/ml measured after 8 days by XTT dye based two fold dilution method relative to control; type: functional; settings: H37Ra ATCC 25177, 192 h, read-out: GI
[9] = tested on: Mycobacterium tuberculosis; assay: Growth inhibition of Mycobacterium tuberculosis H37Ra ATCC 25177 at active stage at 25 ug/ml measured after 8 days by XTT dye based two fold dilution method relative to control; type: functional; settings: H37Ra ATCC 25177, 192 h, read-out: GI; summary of the method: as §3
[10] = tested on: Mycobacterium tuberculosis; assay: Growth inhibition of Mycobacterium bovis BCG ATCC 35743 at dormant stage at 3 ug/ml measured after 12 days by nitrate reductase dye based two fold dilution method relative to control; type: functional; settings: BCG str. ATCC 35743, 288 h, read-out: GI; summary of the method: as §1
Bacillus subtilis [11] = assay: Antibacterial activity against Bacillus subtilis NCIM 2079 measured after 12 hrs; type: functional; settings: NCIM 2079, 12 h; summary of the method: as §2
[12] = tested on: Mycobacterium tuberculosis; assay: Growth inhibition of Mycobacterium bovis BCG ATCC 35743 at dormant stage measured after 12 days by nitrate reductase dye based two fold dilution method; type: functional; settings: BCG str. ATCC 35743, 288 h; summary of the method: as §1
[13] = Selectivity index, ratio of GI50 for […]-differentiated human THP1 cells to MIC for Mycobacterium tuberculosis H37Ra ATCC 25177 at dormant stage; type: toxicity, cell-based, THP-1; settings: read-out: Selectivity Index
Summary of the method: (§4)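 SI is the cell-line GI50 divided by the dormant-stage mycobacterial MIC. […] THP-1 macrophages were PMA-differentiated for 24 h.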

[14] = tested on: Mycobacterium tuberculosis; assay: Growth inhibition of Mycobacterium tuberculosis H37Ra ATCC 25177 at dormant stage at 6.25 ug/ml measured after 12 days by XTT dye based two fold dilution method relative to control; type: functional; settings: H37Ra ATCC 25177, 288 h, read-out: GI; summary of the method: as §3
[15] = Selectivity index, ratio of GI50 for human A549 cells to MIC for Mycobacterium tuberculosis H37Ra ATCC 25177 at dormant stage; type: toxicity, cell-based; settings: read-out: Selectivity Index; summary of the method: as §4
Staphylococcus aureus = assay: Growth inhibition of Staphylococcus aureus NCIM 2010 at 3 ug/ml measured after 12 hrs relative to control; type: functional; settings: NCIM 2010, 12 h, read-out: GI; summary of the method: as §2
[16] = Selectivity index, ratio of GI50 for human HeLa cells to MIC for Mycobacterium tuberculosis H37Ra ATCC 25177 at dormant stage; type: toxicity, cell-based; settings: read-out: Selectivity Index; summary of the method: as §4
Escherichia coli [17] = assay: Growth inhibition of Escherichia coli NCIM 2688 at 10 ug/ml measured after 8 hrs relative to control; type: functional; settings: NCIM 2688, 8 h, read-out: GI; summary of the method: as §2
Escherichia coli [18] = assay: Growth inhibition of Escherichia coli NCIM 2688 at 30 ug/ml measured after 8 hrs relative to control; type: functional; settings: NCIM 2688, 8 h, read-out: GI; summary of the method: as §2
[19] = tested on: Mycobacterium tuberculosis; assay: Growth inhibition of Mycobacterium bovis BCG ATCC 35743 at dormant stage at 10 ug/ml measured after 12 days by nitrate reductase dye based two fold dilution method relative to control; type: functional; settings: BCG str. ATCC 35743, 288 h, read-out: GI; summary of the method: as §1
[20] = Cytotoxicity against human HeLa cells at 100 ug/ml assessed as growth inhibition measured after 48 hrs by MTT assay relative to control; type: toxicity, cell-based; settings: read-out: GI
[21] = Cytotoxicity against primary HUVEC measured after 48 hrs by MTT assay; type: toxicity, cell-based; settings: human
[22] = tested on: Mycobacterium tuberculosis; assay: Growth inhibition of Mycobacterium tuberculosis H37Ra ATCC 25177 at dormant stage at 50 ug/ml measured after 12 days by XTT dye based two fold dilution method relative to control; type: functional; settings: H37Ra ATCC 25177, 288 h, read-out: GI; summary of the method: as §3
[23] = tested on: Mycobacterium tuberculosis; assay: Growth inhibition of Mycobacterium bovis BCG ATCC 35743 at active stage at 3.13 ug/ml measured after 8 days by nitrate reductase dye based two fold dilution method relative to control; type: functional; settings: BCG str. ATCC 35743, 192 h, read-out: GI; summary of the method: as §1
[24] = Selectivity index, ratio of GI50 for HUVEC to MIC for Mycobacterium bovis BCG ATCC 35743 at dormant stage; settings: pooled result: one value given for 6 cell lines, strains, targets or settings; summary of the method: as §4
[25] = tested on: Mycobacterium tuberculosis; assay: Growth inhibition of Mycobacterium bovis BCG ATCC 35743 at active stage at 25 ug/ml measured after 8 days by nitrate reductase dye based two fold dilution method relative to control; type: functional; settings: BCG str. ATCC 35743, 192 h, read-out: GI; summary of the method: as §1
[26] = tested on: Mycobacterium tuberculosis; assay: Growth inhibition of Mycobacterium tuberculosis H37Ra ATCC 25177 at dormant stage at 0.78 ug/ml measured after 12 days by XTT dye based two fold dilution method relative to control; type: functional; settings: H37Ra ATCC 25177, 288 h, read-out: GI; summary of the method: as §3
Bacillus subtilis [27] = assay: Growth inhibition of Bacillus subtilis NCIM 2079 at 10 ug/ml measured after 12 hrs relative to control; type: functional; settings: NCIM 2079, 12 h, read-out: GI; summary of the method: as §2
Escherichia coli [28] = assay: Antibacterial activity against Escherichia coli NCIM 2688 measured after 8 hrs; type: functional; settings: NCIM 2688, 8 h; summary of the method: as §2

Compound	inhibition of growth at 1.56 µg/mL [1] [%]	inhibition of growth at 3 µg/mL (Escherichia coli [2]) [%]	inhibition of growth at 3.13 µg/mL [3] [%]	inhibition of growth at 3.13 µg/mL [4] [%]	inhibition of growth at 3 µg/mL (Pseudomonas fluorescens) [%]	inhibition of growth at 0.78 µg/mL [5] [%]	inhibition of growth at 30 µg/mL (Bacillus subtilis [6]) [%]	IC50 [7] [µg/mL]	IC90 [7] [µg/mL]	inhibition of growth at 12.5 µg/mL [8] [%]	inhibition of growth at 25 µg/mL [9] [%]	inhibition of growth at 3 µg/mL [10] [%]	MIC (Bacillus subtilis [11]) [µg/mL]	IC50 [12] [µg/mL]	IC90 [12] [µg/mL]	selectivity ratio [13]	inhibition of growth at 6.25 µg/mL [14] [%]	selectivity ratio [15]	inhibition of growth at 3 µg/mL (Staphylococcus aureus) [%]	selectivity ratio [16]	other results
CCOc1ccc2nc(Cl)c(/C=C3\SC(=S)NC3=O)cc2c1	93.4	64.7	71.7	94.8	50.2	-4.44	98.5	2.3 (≈ 6.56 µM)	3.5 (≈ 9.98 µM)	101	106	91	28.4 (≈ 80.9 µM)	1.1 (≈ 3.14 µM)	1.9 (≈ 5.42 µM)	28.6	102	28.6	42.7	28.6	inhibition of growth at 10 µg/mL (Escherichia coli [17]): 77.2%; inhibition of growth at 30 µg/mL (Escherichia coli [18]): 28%; inhibition of growth at 10 µg/mL [19]: 93.5%; inhibition at 48 h, 100 ug/ml [20]: 30.2%; GI50 at 48 h [21]: > 100 µg/mL; inhibition of growth at 50 µg/mL [22]: 93%; inhibition of growth at 3.13 µg/mL [23]: 99.4%; Selectivity Index [24]: 50; inhibition of growth at 25 µg/mL [25]: 98.6%; inhibition of growth at 0.78 µg/mL [26]: -39.5%; inhibition of growth at 10 µg/mL (Bacillus subtilis [27]): -7.03%; MIC (Escherichia coli [28]): > 30 µg/mL
COc1ccc2nc(Cl)c(/C=C3\SC(=S)NC3=O)cc2c1	-39.1	3.11	4.7	38.4	76.2	-20.6	21.2	3.3 (≈ 9.8 µM)	4.7 (≈ 14 µM)	85.2	90.2	-46.3	> 30	2.9 (≈ 8.61 µM)	6.8 (≈ 20.2 µM)	20.8	27.4	20.8	68.7	20.8	inhibition of growth at 10 µg/mL (Escherichia coli [17]): -36.1%; inhibition of growth at 30 µg/mL (Escherichia coli [18]): 61.2%; inhibition of growth at 10 µg/mL [19]: -14%; inhibition at 48 h, 100 ug/ml [20]: 31.3%; GI50 at 48 h [21]: > 100 µg/mL; inhibition of growth at 50 µg/mL [22]: 90.5%; inhibition of growth at 3.13 µg/mL [23]: 14.9%; Selectivity Index [24]: 14.7; inhibition of growth at 25 µg/mL [25]: 88.2%; inhibition of growth at 0.78 µg/mL [26]: -36%; inhibition of growth at 10 µg/mL (Bacillus subtilis [27]): 22.7%; MIC (Escherichia coli [28]): > 30 µg/mL
Cc1cccc2cc(/C=C3\SC(=S)NC3=O)c(Cl)nc12	-33.4	26.2	-0.35	39.9	16.9	20.1	6.66	7.6 (≈ 23.7 µM)	12.9 (≈ 40.2 µM)	76.3	105	-6.23	> 30	5.1 (≈ 15.9 µM)	9.5 (≈ 29.6 µM)	7.8	38.3	7.8	-3.27	7.8	inhibition of growth at 10 µg/mL (Escherichia coli [17]): 27.5%; inhibition of growth at 30 µg/mL (Escherichia coli [18]): 39.9%; inhibition of growth at 10 µg/mL [19]: -5.12%; inhibition at 48 h, 100 ug/ml [20]: 32.1%; GI50 at 48 h [21]: > 100 µg/mL; inhibition of growth at 50 µg/mL [22]: 99.8%; inhibition of growth at 3.13 µg/mL [23]: -17.7%; Selectivity Index [24]: 10.4; inhibition of growth at 25 µg/mL [25]: 99.3%; inhibition of growth at 0.78 µg/mL [26]: -16.1%; inhibition of growth at 10 µg/mL (Bacillus subtilis [27]): -0.291%; MIC (Escherichia coli [28]): > 30 µg/mL
